Reference: ChEMBL document CHEMBL5724801, “EUbOPEN Chemogenomics Library - Multiplex” (2024)
Values joined by “and” are separate entries in the source; they are usually repeats but may differ in a detail not shown here. Equal entries are not always repeated. Non-standard residues stand in square brackets, D forms with d. Residues, ends and D or L forms follow the SMILES beside them.

Test system: U2OS
Assay: Multiplex assay against U2OS
Format: toxicity, cell-based
Conditions: human
Outline: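 Live cells were stained at seeding with Hoechst33342, BioTracker Green Microtubule Cytoskeleton Dye, MitoTracker Red and Annexin V Alexa Fluor 680, then imaged on a CQ1 microscope at 37°C and 5% CO2 after compound addition. CellPathfinder machine-learning gating split cells into Hoechst high-intensity objects or normal cells. Normal cells were split into healthy, pyknosed or fragmented nuclei, and pyknosed cells into mitotic or apoptotic. Tubulin, mitochondrial-mass and membrane-permeability phenotypes are per cents of healthy-nucleus cells.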

[1] = 12 h, 1 µM, compound concentration 1 uM
[2] = 12 h, 10 µM, compound concentration 10 uM
[3] = 24 h, 1 µM, compound concentration 1 uM
[4] = 24 h, 10 µM, compound concentration 10 uM
[5] = 48 h, 1 µM, compound concentration 1 uM
[6] = 48 h, 10 µM, compound concentration 10 uM

Question: Which results are given for `CC(C)C[C@@H]1NC(=O)[C@@H](C(C)C)NC(=O)[C@@H]2CCCN2C(=O)[C@@H](CC(=O)O)NC(=O)[C@@H](Cc2c[nH]c3ccccc23)NC1=O` [BQ-123] (cyclo(L[dW][dD]P[dV]))?
Answer: Population Apoptotic (%) [1]: 77% and 83%; Population Fragmented Nuclei (%) [1]: 20% and 19%; Population Healthy Nuclei (%) [1]: 69% and 75%; Population Hoechst High Intensity Objects (%) [1]: 0% and 2%; Population Membrane Permeable-Phenotype (%) [1]: 1% and 2%; Population Mitochondria Different-Phenotype (%) [1]: 1% and 0%; Population Mitotic Cells (%) [1]: 22% and 16%; Population Normal (%) [1]: 99% and 97%; Population Pyknosed Nuclei (%) [1]: 9% and 5%; Population Tubulin-Different-Phenotype (%) [1]: 0% and 8%; Total Cell Count [1]: 228 and 118; Population Apoptotic (%) [2]: 78% and 75%; Population Fragmented Nuclei (%) [2]: 29% and 25%; Population Healthy Nuclei (%) [2]: 65% and 70%; Population Hoechst High Intensity Objects (%) [2]: 2%; Population Membrane Permeable-Phenotype (%) [2]: 8% and 7%; Population Mitochondria Different-Phenotype (%) [2]: 1% and 4%; Population Mitotic Cells (%) [2]: 21% and 25%; Population Normal (%) [2]: 97%; Population Pyknosed Nuclei (%) [2]: 4%; Population Tubulin-Different-Phenotype (%) [2]: 3% and 2%; Total Cell Count [2]: 294 and 99; Population Apoptotic (%) [3]: 69% and 85%; Population Fragmented Nuclei (%) [3]: 16% and 11%; Population Healthy Nuclei (%) [3]: 75% and 77%; Population Hoechst High Intensity Objects (%) [3]: 0%; Population Membrane Permeable-Phenotype (%) [3]: 2% and 6%; Population Mitochondria Different-Phenotype (%) [3]: 1% and 0%; Population Mitotic Cells (%) [3]: 30% and 14%; Population Normal (%) [3]: 99%; Population Pyknosed Nuclei (%) [3]: 8% and 10%; Population Tubulin-Different-Phenotype (%) [3]: 1% and 3%; Total Cell Count [3]: 279 and 137; Population Apoptotic (%) [4]: 92% and 100%; Population Fragmented Nuclei (%) [4]: 24%; Population Healthy Nuclei (%) [4]: 67% and 74%; Population Hoechst High Intensity Objects (%) [4]: 2% and 0%; Population Membrane Permeable-Phenotype (%) [4]: 8% and 6%; Population Mitochondria Different-Phenotype (%) [4]: 2% and 8%; Population Mitotic Cells (%) [4]: 8% and 0%; Population Normal (%) [4]: 97% and 99%; Population Pyknosed Nuclei (%) [4]: 7% and 1%; Population Tubulin-Different-Phenotype (%) [4]: 4%; Total Cell Count [4]: 338 and 113; Population Apoptotic (%) [5]: 77% and 100%; Population Fragmented Nuclei (%) [5]: 14% and 18%; Population Healthy Nuclei (%) [5]: 79% and 70%; Population Hoechst High Intensity Objects (%) [5]: 1%; Population Membrane Permeable-Phenotype (%) [5]: 3%; Population Mitochondria Different-Phenotype (%) [5]: 1% and 3%; Population Mitotic Cells (%) [5]: 22% and 0%; Population Normal (%) [5]: 98%; Population Pyknosed Nuclei (%) [5]: 5% and 10%; Population Tubulin-Different-Phenotype (%) [5]: 3% and 2%; Total Cell Count [5]: 407 and 226; Population Apoptotic (%) [6]: 94% and 81%; Population Fragmented Nuclei (%) [6]: 19% and 20%; Population Healthy Nuclei (%) [6]: 70% and 66%; Population Hoechst High Intensity Objects (%) [6]: 1%; Population Membrane Permeable-Phenotype (%) [6]: 5%; Population Mitochondria Different-Phenotype (%) [6]: 2% and 6%; Population Normal (%) [6]: 98%; Population Pyknosed Nuclei (%) [6]: 9% and 12%; Population Tubulin-Different-Phenotype (%) [6]: 3% and 2%

Question: With `C[C@H]1[C@H]2CC[C@H]3[C@@H]4CC=C5C[C@@H](N(C)C)CC[C@]5(C)[C@H]4CC[C@]23CN1C` [CONESSINE] as the compound, how does the “Population Apoptotic (%)” value [1] read?
Answer: 80% and 58%

Question: What about the “Population Fragmented Nuclei (%)” value [1] of the same compound?
Answer: 23% and 16%

Question: What about the “Population Healthy Nuclei (%)” value [1] of the same compound?
Answer: 70% and 73%

Question: And the “Population Hoechst High Intensity Objects (%)” value [1]?
Answer: 2% and 1%

Question: What about the “Population Membrane Permeable-Phenotype (%)” value [1] of the same compound?
Answer: 5%

Question: And the “Population Mitochondria Different-Phenotype (%)” value [1]?
Answer: 1% and 2%

Question: And the “Population Mitotic Cells (%)” value [1]?
Answer: 20% and 41%

Question: And the “Population Normal (%)” value [1]?
Answer: 97% and 98%

Question: And the “Population Pyknosed Nuclei (%)” value [1]?
Answer: 6% and 9%

Question: What about the “Population Tubulin-Different-Phenotype (%)” value [1] of the same compound?
Answer: 2% and 3%

Question: And the “Total Cell Count” value [1]?
Answer: 248 and 124

Question: What about the “Population Apoptotic (%)” value [2] of the same compound?
Answer: 55% and 100%

Question: And the “Population Fragmented Nuclei (%)” value [2]?
Answer: 19% and 17%

Question: And the “Population Healthy Nuclei (%)” value [2]?
Answer: 71% and 68%

Question: What about the “Population Hoechst High Intensity Objects (%)” value [2] of the same compound?
Answer: 2% and 0%

Question: And the “Population Membrane Permeable-Phenotype (%)” value [2]?
Answer: 5% and 8%

Question: And the “Population Mitochondria Different-Phenotype (%)” value [2]?
Answer: 0% and 5%

Question: And the “Population Normal (%)” value [2]?
Answer: 97% and 99%

Question: What about the “Population Pyknosed Nuclei (%)” value [2] of the same compound?
Answer: 8% and 13%

Question: And the “Population Tubulin-Different-Phenotype (%)” value [2]?
Answer: 1% and 6%

Question: And the “Total Cell Count” value [2]?
Answer: 237 and 107

Question: And the “Population Apoptotic (%)” value [3]?
Answer: 90% and 100%

Question: And the “Population Fragmented Nuclei (%)” value [3]?
Answer: 18% and 11%

Question: And the “Population Healthy Nuclei (%)” value [3]?
Answer: 74% and 81%

Question: And the “Population Hoechst High Intensity Objects (%)” value [3]?
Answer: 2% and 1%

Question: What about the “Population Membrane Permeable-Phenotype (%)” value [3] of the same compound?
Answer: 6% and 8%

Question: And the “Population Mitochondria Different-Phenotype (%)” value [3]?
Answer: 1% and 5%

Question: What about the “Population Mitotic Cells (%)” value [3] of the same compound?
Answer: 9% and 0%

Question: And the “Population Normal (%)” value [3]?
Answer: 97% and 98%

Question: What about the “Population Pyknosed Nuclei (%)” value [3] of the same compound?
Answer: 7%

Question: What about the “Population Tubulin-Different-Phenotype (%)” value [3] of the same compound?
Answer: 3% and 7%

Question: What about the “Total Cell Count” value [3] of the same compound?
Answer: 307 and 153

Question: What about the “Population Apoptotic (%)” value [4] of the same compound?
Answer: 65% and 100%

Question: And the “Population Fragmented Nuclei (%)” value [4]?
Answer: 20% and 19%

Question: And the “Population Healthy Nuclei (%)” value [4]?
Answer: 71%

Question: And the “Population Hoechst High Intensity Objects (%)” value [4]?
Answer: 2% and 4%

Question: And the “Population Membrane Permeable-Phenotype (%)” value [4]?
Answer: 2% and 10%

Question: What about the “Population Mitochondria Different-Phenotype (%)” value [4] of the same compound?
Answer: 0% and 4%

Question: What about the “Population Normal (%)” value [4] of the same compound?
Answer: 97% and 95%

Question: And the “Population Pyknosed Nuclei (%)” value [4]?
Answer: 7% and 8%

Question: And the “Population Tubulin-Different-Phenotype (%)” value [4]?
Answer: 1% and 9%

Question: And the “Total Cell Count” value [4]?
Answer: 265 and 134

Question: What about the “Population Apoptotic (%)” value [5] of the same compound?
Answer: 83% and 86%

Question: What about the “Population Fragmented Nuclei (%)” value [5] of the same compound?
Answer: 16%

Question: And the “Population Healthy Nuclei (%)” value [5]?
Answer: 79% and 73%

Question: And the “Population Hoechst High Intensity Objects (%)” value [5]?
Answer: 2%

Question: And the “Population Membrane Permeable-Phenotype (%)” value [5]?
Answer: 4%

Question: What about the “Population Mitochondria Different-Phenotype (%)” value [5] of the same compound?
Answer: 2% and 0%

Question: And the “Population Mitotic Cells (%)” value [5]?
Answer: 16% and 13%

Question: And the “Population Normal (%)” value [5]?
Answer: 97%

Question: And the “Population Pyknosed Nuclei (%)” value [5]?
Answer: 4% and 9%

Question: What about the “Population Tubulin-Different-Phenotype (%)” value [5] of the same compound?
Answer: 1% and 2%

Question: And the “Total Cell Count” value [5]?
Answer: 430 and 227

Question: What about the “Population Apoptotic (%)” value [6] of the same compound?
Answer: 89% and 85%

Question: And the “Population Fragmented Nuclei (%)” value [6]?
Answer: 19% and 15%

Question: What about the “Population Healthy Nuclei (%)” value [6] of the same compound?
Answer: 73% and 72%

Question: And the “Population Hoechst High Intensity Objects (%)” value [6]?
Answer: 1% and 6%

Question: And the “Population Membrane Permeable-Phenotype (%)” value [6]?
Answer: 4% and 9%

Question: And the “Population Mitochondria Different-Phenotype (%)” value [6]?
Answer: 2% and 5%

Question: What about the “Population Mitotic Cells (%)” value [6] of the same compound?
Answer: 10% and 15%

Question: And the “Population Normal (%)” value [6]?
Answer: 98% and 93%

Question: And the “Population Pyknosed Nuclei (%)” value [6]?
Answer: 7% and 12%

Question: What about the “Population Tubulin-Different-Phenotype (%)” value [6] of the same compound?
Answer: 3% and 6%

Question: What about the “Total Cell Count” value [6] of the same compound?
Answer: 370 and 175
